In ChEMBL document CHEMBL1122551, “Bis(m-nitrophenyl) and bis(p-nitrophenyl) esters and the phosphorodiamidate of thymidine 5'-phosphate as potential sources of intracellular thymidine 5'-phosphate in mouse cells in culture” (J Med Chem, 1984):

Tests used:
[1] = Time for hydrolysis of half the starting material was studied at a temperature of 37 degrees celsius and aqueous 50 mM phosphate (pH 6) as medium; format: ADME; conditions: phosphate buffer
Outline: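 Stability in 50 mM potassium phosphate at pH 7.6 or 6.0, 37 °C, followed by paper electrophoresis for up to 72 h. Half-life is the time for hydrolysis of half the starting material.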

[2] = Time for hydrolysis of half the starting material was studied at a temperature of 37 degrees celsius and aqueous 50 mM phosphate + 10 % p-dioxane (pH 7.6) as medium(d=no hydrolysis after 72 h); format: ADME; conditions: phosphate buffer with 10% p-dioxane
[3] = Time for hydrolysis of half the starting material was studied at a temperature of 27 degrees celsius and aqueous 50 mM phosphate + 10 % p-dioxane (pH 7.6) as medium; format: ADME; conditions: phosphate buffer with 10% p-dioxane
Outline: (§1)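 Hydrolysis in aqueous 50 mM potassium phosphate, pH 7.6, starting at 0.05 mM substrate. Nitrophenol release was followed spectrophotometrically at 400 nm. Half-life is the time for hydrolysis of half the starting material.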

[4] = Time for hydrolysis of half the starting material was studied at a temperature of 27 degrees celsius and aqueous 50 mM phosphate (pH 7.6) as medium.; format: ADME; conditions: phosphate buffer; outline: as §1
LM [5] = test: Rate of incorporation of [3H]- into DNA fraction of mouse LM(TK-) cells after 19h of pre-incubation, expressed as cpm 1/(10e6 cells) 1/h; format: functional
Outline: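 LM(TK-) thymidine-kinase-deficient mouse fibroblasts in DMEM with 10% FBS at 37 °C in 5% CO2. Cells were exposed to [methyl-3H]-labeled compound at 0.9 μM and 1 μCi/mL (0.5% EtOH) for 19 h. Acid-insoluble 3H was counted on CCl3CO2H-washed filters. Rate was expressed per 10^6 cells per hour, using Coulter counts.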

[6] = Time for hydrolysis of half the starting material was studied at a temperature of 23 degrees celsius and aqueous 50 mM phosphate + 10 % p-dioxane (pH 7.6) as medium; format: ADME, Rattus norvegicus; conditions: phosphate buffer with 10% p-dioxane; outline: as §1
LM [7] = test: Rate of incorporation of [3H]-into DNA fraction of mouse LM(TK-) cells after 2 hr of pre-incubation, expressed as cpm 1/(10e6 cells) 1/h; format: functional
Outline: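 LM(TK⁻) mouse L fibroblasts (thymidine-kinase deficient) in DMEM with 10% FBS, 37 °C, 5% CO2. Seeded in 6-cm dishes and grown overnight. Medium replaced with 0.017 μM [1',2',5-³H]-2'-deoxycytidine at 1 μCi/mL, 0.5% EtOH, for 2 h. Cells trypsinized, filter-collected, washed with 5% CCl3CO2H and 70% ethanol, then scintillation-counted. Zero-time blanks taken; cells per dish counted by Coulter.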

## Cc1cn([C@H]2C[C@H](O)[C@@H](COP(N)(N)=O)O2)c(=O)[nH]c1=O
[1]
  half-life: > 3 days
[2]
  half-life: > 3 days

## CCOP(=O)(Oc1ccc([N+](=O)[O-])cc1)Oc1ccc([N+](=O)[O-])cc1
[3]
  half-life: 120 min

## Cc1cn([C@H]2C[C@H](O)[C@@H](COP(=O)(Oc3ccc([N+](=O)[O-])cc3)Oc3ccc([N+](=O)[O-])cc3)O2)c(=O)[nH]c1=O
[4]
  half-life: 49.8 min
[3]
  half-life: 34.8 min

## Cc1cn([C@H]2C[C@H](O)[C@@H](COP(=O)(Oc3cccc([N+](=O)[O-])c3)Oc3cccc([N+](=O)[O-])c3)O2)c(=O)[nH]c1=O
LM [5]
  Activity: 18.1
[6]
  half-life: 285 min

## Nc1ccn([C@H]2C[C@H](O)[C@@H](CO)O2)c(=O)n1 [DOXECITINE]
LM [7]
  Activity: 21960

## Cc1cn([C@H]2C[C@H](O)[C@@H](CO)O2)c(=O)[nH]c1=O [DOXRIBTIMINE]
LM [5]
  Activity: 53

## Cc1cn([C@H]2C[C@H](O)[C@@H](COP(=O)(O)Oc3cccc([N+](=O)[O-])c3)O2)c(=O)[nH]c1=O
LM [5]
  Activity: 37.6
